Measured values as given in paper PMC5508335 (Journal of Veterinary Internal Medicine, 2017).
Like-named read-outs stand apart in the source and are kept apart here.

Columns and labels:
platelet function = assay: PFA-100 closure time, antiplatelet responder status; format: in vivo, dog
Outline: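 Fifteen healthy dogs received PO aspirin 2 mg/kg/d, clopidogrel 2–3 mg/kg/d, or either drug combined with prednisone 2 mg/kg/d for 28 days. Responders were defined by PFA closure time: above 300 sec for aspirin, or more than 30% above baseline for clopidogrel. Responder status was compared among groups by Fisher's exact test, with P < 0.05 as significant.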

healthy dogs = assay: Endoscopy of upper gastrointestinal tract after 28 days of therapy; format: in vivo, dog; details: day 28; PO daily
Outline: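 Fifteen healthy dogs were randomized to five PO regimens for 28 days: aspirin 2 mg/kg/d, clopidogrel 2–3 mg/kg/d, prednisone 2 mg/kg/d, prednisone plus aspirin, or prednisone plus clopidogrel. The upper gastrointestinal tract was then assessed.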

RBCs = assay: Lysis of canine RBCs by DMSO diluted in PBS; format: cell-based, dog
[1] = test system: dogs with hypoadrenocorticism; format: in vivo, dog
healthy beagle dogs = details: oral administration, ref previous studies performed by these authors; cited from earlier work
[2] = test system: New Zealand rabbits with dilated cardiomyopathy induced by doxorubicin; assay: Doxorubicin-induced dilated cardiomyopathy in New Zealand rabbits; format: in vivo, rabbit
equine neutrophils = assay: neutrophil respiratory burst, luminol chemoluminescence, opsonized zymosan; format: cell-based, horses; details: TX 0.5 to 20 μM; dose dependent
[3] = test system: dogs with pulmonic stenosis; format: in vivo, dog
canine leukocytes = assay: LPS-stimulated leukocyte cytokine production in whole blood; format: cell-based, dog; details: 10^−7 M, 24 h
Outline: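 Blood from eight healthy adult dogs was incubated with test compound (10−7 M) or control for 24 h. Leukocytes were then stimulated with LPS, and TNF and IL-10 production were measured by a canine-specific multiplex assay.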

platelet aggregation = details: cats with cardiovascular disease already receiving clopidogrel, n = 3
[4] = test system: platelet function (closure time)
[5] = distribution of danofloxacin and tulathromycin in plasma, ISF and PELF by age; format: in vivo, calves; details: non‐linear mixed effect modeling
[6] = crossover study of IV dipyrone to control fever; format: in vivo, horses; details: single 30 mg/kg IV, 6 hours post administration, versus placebo
[7] = test system: beagles with and without MVMD; assay: Dobutamine stress echocardiography in beagles with mitral valve disease; format: in vivo, dog
[8] = test system: canine osteosarcoma cell lines; assay: Combination with MCT1/4 small molecule inhibitors in canine osteosarcoma cells; format: cell-based, dog
[9] = test system: dogs given PEG before colonoscopy; assay: Anti-emetic before orogastric PEG administration; format: in vivo, dog
Outline: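 46 dogs with naturally occurring disease needed PEG bowel cleansing before colonoscopy. They were randomized to one of two anti-emetics given SC 30 minutes before orogastric-tube PEG at 66 ml/kg. PEG was repeated 2 hours later without repeating the anti-emetic. Administration was by or under supervision of blinded authors. Vomiting and regurgitation were recorded after each PEG dose.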

[10] = format: in vivo, cats; details: one 1.87 mg oral dose
healthy beagles = assay: Serum cPLI after high-dose prednisolone in healthy beagles; format: in vivo, dog; details: 4 mg/kg/day SC for 2 or 3 weeks; six beagles
[11] = test system: dogs with idiopathic IMPA; assay: Retrospective outcome of dogs with idiopathic IMPA; details: dog, in vivo
[12] = test system: dogs with ventricular tachyarrhythmias; assay: Echocardiogram and 5-minute ECG before and after oral sotalol; format: in vivo, dog
[13] = test system: Dobermans with CHF due to DCM; assay: Randomized placebo-controlled survival trial in Dobermans with CHF due to DCM; format: in vivo, dog; details: 50 mg twice daily plus standard therapies; 34 dogs; time to cardiac death
[14] = test system: dogs with gastrointestinal stromal tumors; assay: Retrospective evaluation of toceranib in canine GIST; format: in vivo, dog
[15] = test system: fecal microbiota of healthy dogs; assay: Fecal microbiota qPCR Dysbiosis Index after oral tylosin; format: in vivo, dog; details: 20 mg/kg q12 hr for 7 days
Outline: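 Ten healthy pet dogs were randomized double-blind to oral test compound at 20 mg/kg (n = 6) or placebo capsule (n = 4), given q12 hr for 7 days. Dogs stayed on their usual diet. Fecal samples were taken on days 0, 7, 10, 21 and 63, and a fecal score (1–7) was recorded daily during dosing.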

[16] = test system: healthy purpose-bred dogs; assay: Isoglycemic clamp in healthy dogs; format: in vivo, dog; details: 2.4 nmol/kg SC
[17] = test system: adrenal cortisol production; assay: ACTH stimulation test, serum cortisol by radioimmunoassay; format: in vivo, dog; details: ± SEM
Outline: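 Dogs: 5 healthy controls and 10 previously diagnosed with hyperadrenocorticism. Each dog had two ACTH stimulation tests, one with a reference tetracosactrin product (0.04 mL/kg IV) and one with the test ACTH preparation (0.08 mL/kg IV). Blood was drawn just before injection and 60 minutes after. Serum cortisol was measured by validated radioimmunoassay and reported as mean ± SEM.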

canine complement = format: biochemical, dog; details: dose curves, at the doses evaluated
[18] = 2 mg/kg every 12 hours for 30 days
[19] = G2 MVMD, DIVEd/Ao less than 2.8

CC(=O)Oc1ccccc1C(=O)O [A, aspirin]
dogs classified as responders based on PFA closure times (platelet function; day 14): 2/3
dogs classified as responders based on PFA closure times (platelet function; day 28): 1/3
dogs with endoscopic lesions (healthy dogs): 1/3

C[S+](C)[O-] [DMSO]
lysis of RBCs (RBCs; 10, 20, 70 and 80% DMSO): no hemolysis
lysis of RBCs (RBCs; 30, 40 and 90% DMSO): mild hemolysis
lysis of RBCs (RBCs; 50 and 100% DMSO): moderate hemolysis
lysis of RBCs (RBCs; 60% DMSO (diluted in PBS)): marked hemolysis

CC(C)(C)C(=O)OCC(=O)[C@H]1CC[C@H]2[C@@H]3CCC4=CC(=O)CC[C@]4(C)[C@H]3CC[C@]12C [DOCP]
median time between the DOCP and CHF ([1]; 12 dogs, range 1-29 days): 11 days
Median survival after the onset of CHF ([1]; HA/DOCP group): 953 days

O=C(N/N=C/c1cccs1)c1ccc2c(c1)OCO2 [LASSBio 294]
increase of shortening fraction (healthy beagle dogs): 19.1%
E'/A' ratio [2, 18]: < 1
E/A ratio [2, 18]: < 1
increase of FS ([2]; 2 mg/kg every 12 hours, n = 7, second week): 35%

C[C@]12C=CC(=O)C=C1CC[C@@H]1[C@@H]2C(=O)C[C@@]2(C)[C@H]1CC[C@]2(O)C(=O)CO [P, prednisone]
dogs with endoscopic lesions (healthy dogs): 1/3

CC/C(=C(\c1ccccc1)c1ccc(OCCN(C)C)cc1)c1ccccc1 [TX, Tamoxifen]
neutrophil respiratory burst induced by opsonized zymosan (equine neutrophils): inhibits neutrophil respiratory burst

CC(C)NCC(O)COc1ccc(CC(N)=O)cc1 (stereo not drawn) [atenolol]
maxPG, mean %change ± SD ([3]; 2–3 weeks post-atenolol 1–1.5 mg/kg q12): −15% ± 9
heart rate, mean %change ± SD ([3]; 2–3 weeks post-atenolol 1–1.5 mg/kg q12, n = 18): −17% ± 13
Percent change in VTI ratio ([3]; post-atenolol): 6% ± 12

Oc1ccc2c(c1)[C@@]13CCCC[C@@]1(O)[C@@H](C2)N(CC1CCC1)CC3 [butorphanol]
heart rate, mean %change ± SD ([3]; 5 minutes post-butorphanol 0.2–0.25 mg/kg IV, n = 18 dogs): −21% ± 16

C=C1/C(=C\C=C2/CCC[C@]3(C)[C@@H]([C@H](C)CCCC(C)(C)O)CC[C@@H]23)C[C@@H](O)C[C@@H]1O [calcitriol]
LPS-stimulated IL-10 production, mean±SD (canine leukocytes; control 551 ± 323): 791 ± 386 pg/mL
LPS-stimulated leukocyte TNF production, mean±SD (canine leukocytes; eight dogs, control 1694 ± 1023): 823 ± 862 pg/mL

COC(=O)[C@H](c1ccccc1Cl)N1CCc2sccc2C1 [clopidogrel]
dogs classified as responders based on PFA closure times (platelet function; day 14): 3/3
dogs classified as responders based on PFA closure times (platelet function; day 28): 3/3
PW-AA %Aggregation (platelet aggregation): 4–19%
dogs with endoscopic lesions (healthy dogs): 0/3
PFA-P2Y Closure Time ([4]; cats already receiving clopidogrel, n = 6): > 300 s
PFA-P2Y Closure Time ([4]; test repeated while receiving clopidogrel, n = 1): > 300 s

CN1C[C@@H]2C[C@H]1CN2c1cc2c(cc1F)c(=O)c(C(=O)O)cn2C1CC1 [danofloxacin]
age as covariate in plasma concentration differences [5]: not for danofloxacin treated calves

Cc1c(N(C)CS(=O)(=O)O)c(=O)n(-c2ccccc2)n1C [dipyrone, Dipyrone]
control of fever [6]: effectively controlled fever

CC(CCc1ccc(O)cc1)NCCc1ccc(O)c(O)c1 (stereo not drawn) [dobutamine]
difference between pre and post stress EF% ([7]; G1 control group): 0.25 ± 0.08
difference between pre and post stress FS% ([7]; G1 control group, 5 then 10 μg/kg/minute infusion): 0.44 ± 0.14
difference between pre and post stress EF% [7, 19]: 0.30 ± 0.08
difference between pre and post stress FS% [7, 19]: 0.49 ± 0.13
difference between pre and post stress EF% ([7]; G3 MVMD, DIVEd/Ao above 2.8): 0.13 ± 0.09
difference between pre and post stress FS% ([7]; G3 MVMD, DIVEd/Ao above 2.8): 0.19 ± 0.14

COc1cccc2c1C(=O)c1c(O)c3c(c(O)c1C2=O)C[C@@](O)(C(=O)CO)C[C@@H]3O[C@H]1C[C@H](N)[C@H](O)[C@H](C)O1 [doxorubicin]
activity in the presence of MCT1 and MCT4 small molecule inhibitors [8]: Synergistic activity

CN(C)C(=N)N=C(N)N [metformin]
activity in the presence of MCT1 and MCT4 small molecule inhibitors [8]: Synergistic activity

CCN(CC)CCNC(=O)c1cc(Cl)c(N)cc1OC [metoclopramide]
incidence of regurgitation ([9]; PEG Dose 1): 52.4%
incidence of vomiting ([9]; PEG Dose 1, anti-emetic SC 30 minutes before): 23.8%
incidence of regurgitation ([9]; PEG Dose 2): 31.6%
incidence of vomiting ([9]; PEG Dose 2): 21.1%

CN1CCN2c3ncccc3Cc3ccccc3C2C1 (stereo not drawn) [mirtazapine]
AUC, liver disease cats versus AMC cats [10]: not significantly different

C[C@]12C=CC(=O)C=C1CC[C@@H]1[C@@H]2[C@@H](O)C[C@@]2(C)[C@H]1CC[C@]2(O)C(=O)CO [prednisolone]
serum cPL concentration after versus before treatment (healthy beagles): significantly higher after than before treatment
dogs relapsed during tapering of medication [11]: 13/23
median treatment duration [11]: 397 days

CC(C)NCC(O)c1ccc(NS(C)(=O)=O)cc1 (stereo not drawn) [sotalol]
EF, mean percent change ± SD ([12]; 2–3 hours post-sotalol): −13 ± 16%
FS, mean percent change ± SD ([12]; 2–3 hours post-sotalol): −14 ± 11%
LVSA, mean percent change ± SD ([12]; 2–3 hours post-sotalol): −10 ± 12%
heart rate, mean percent change ± SD ([12]; 2–3 hours post-sotalol 2.5 ± 0.2 mg/kg PO, n = 27): −18 ± 16%

CC(=O)S[C@@H]1CC2=CC(=O)CC[C@]2(C)[C@H]2CC[C@@]3(C)[C@@H](CC[C@@]34CCC(=O)O4)[C@H]12 [spironolactone]
median survival time [13]: 183 days

Cc1[nH]c(/C=C2\C(=O)Nc3ccc(F)cc32)c(C)c1C(=O)NCCN1CCCC1 [toceranib]
dogs experiencing adverse events ([14]; 16/28, majority Grade 1 or 2 gastrointestinal toxicities): 57%
Clinical benefit (CB) ([14]; all dogs, 26/28): 93%
Clinical benefit (CB) ([14]; dogs with gross disease, 5/7): 71%
Clinical benefit (CB) ([14]; dogs with microscopic disease): 21/21

CC[C@H]1OC(=O)C[C@@H](O)[C@H](C)[C@@H](O[C@@H]2O[C@H](C)[C@@H](O[C@H]3C[C@@](C)(O)[C@@H](O)[C@H](C)O3)[C@H](N(C)C)[C@H]2O)[C@@H](CC=O)C[C@@H](C)C(=O)/C=C/C(C)=C/[C@@H]1CO[C@@H]1O[C@H](C)[C@@H](O)[C@@H](OC)[C@H]1OC [tylosin]
development of diarrhea [15]: None of the dogs in either group developed diarrhea
Dysbiosis Index, median ([15]; day 7, 6 dogs, day 0 −6.5): 2.9

Insulin glargine [Toujeo]
dogs with peakless time-action profile [16]: 4/8
duration of action, median [16]: 16.3 h
peak of action, median [16]: 6.3 h
Median onset of action ([16]; 8 healthy dogs): 4.0 h

corticotropin (SYSMEHFRWGKPVGKKRRPVKVYPNGAEDESAEAFPLEF; Corticotropin; UniProt P01189 138-176, looked up) [Acthelea]
post-ACTH serum cortisol ([17]; control group, 5 healthy dogs, 60 minute post IV): 9.00 ± 0.71 µg/dL
after ACTH serum cortisol ([17]; treated group, 10 dogs with hyperadrenocorticism on trilostano): 7.90 ± 2.1 µg/dL

B1: C1‐INH: human recombinant C1-esterase Inhibitor (protein, UniProt P05155 23-500, looked up)
Plasma protease C1 inhibitor: NPNATSSSSQDPESLQDRGEGKVATTVISKMLFVEPILEVSSLPTTNSTTNSATKITANTTDEPTTQPTTEPTTQPTIQPTQPTTQLPTDSPTQPTTGSFCPGPVTLCSDLESHSTEAVLGDALVDFSLKLYHAFSAMKKVETNMAFSPFSIASLLTQVLLGAGENTKTNLESILSYPKDFTCVHQALKGFTTKGVTSVSQIFHSPDLAIRDTFVNASRTLYSSSPRVLSNNSDANLELINTWVAKNTNNKISRLLDSLPSDTRLVLLNAIYLSAKWKTTFDPKKTRMEPFHFKNSVIKVPMMNSKKYPVAHFIDQTLKAKVGQLQLSHNLSLVILVPQNLKHRLEDMEQALSPSVFKAIMEKLEMSKFQPTLLTLPRIKVTTSQDMLSIMEKLEFFDFSYDLNLCGLTEDPDLQVSAMQHQTVLELTETGVEAAAASAISVARTLLVFEVQQPFLFVLWDQQHKFPVFMGRVYDPRA
inhibition of canine complement-mediated hemolysis (canine complement): dose‐dependent inhibition
